The list is not random: actives were taken first. Their share in the collection is about 11%.
mHtt clearance: mutant huntingtin protein clearance. HeLa Exon1htt(103Q)mCFP, aggregate imaging; zero = plate's median compound well. inhibition, % at 1.5 µM. 47,000 tested, 0.42% active;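 active means inhibition of aggregate fluorescence above about 70%, also judged a hit by eye on the cell image, limit read from the data, passing the limit was not always enough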;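 further: cells exposed to compound for three days before fixation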
RORA act: RORA (human) activation | P35398 | CHO-K1 Gal4-RORA LBD luciferase reporter, luminescence; percent increase over mock-subtracted basal signal | activation, % at 10 µM | 65,000 tested, 1.5% active;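 active means activation above the mean of all tested compounds plus 3 SD, cut at about 49% in these data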;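 further: 0% = DMSO-treated RORA cells and 100% = added signal equal to DMSO minus mock-transfected cells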
M1 ag: agonists of M1 muscarinic receptor. CHO-M1 cells, Fluo-4 calcium fluorescence, agonist mode; hits give high values. B-score at 10 µM. 64,000 tested, 3% active;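 active means fluorescence rise, raw or as B-score row- and column-corrected plate score, outside the 99.7% band of its plate's samples, either direction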
M1 antag: antagonists of rat M1 muscarinic receptor. B-score at 10 µM. CHO-M1 cells, Fluo-4 calcium, ACh EC80 antagonist mode; hits give low values. 64,000 tested, 3.4% active. AID 628;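 active means calcium fluorescence response, raw or row-and-column corrected B-score, differing from the plate sample mean either way at a set confidence level, mostly lower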
SF-1 act: SF-1 (human) activation; Q13285; CHO-K1 Gal4-SF-1 LBD luciferase reporter; % increase over DMSO SF-1-specific signal; activation, % at 10 µM; 65,000 tested, 1.9% active;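 active means activation above the mean activation of all tested compounds plus 3 SD, cut at about 50% in these data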
Target sequence (Q13285 whole entry, looked up, the tested form may be a part): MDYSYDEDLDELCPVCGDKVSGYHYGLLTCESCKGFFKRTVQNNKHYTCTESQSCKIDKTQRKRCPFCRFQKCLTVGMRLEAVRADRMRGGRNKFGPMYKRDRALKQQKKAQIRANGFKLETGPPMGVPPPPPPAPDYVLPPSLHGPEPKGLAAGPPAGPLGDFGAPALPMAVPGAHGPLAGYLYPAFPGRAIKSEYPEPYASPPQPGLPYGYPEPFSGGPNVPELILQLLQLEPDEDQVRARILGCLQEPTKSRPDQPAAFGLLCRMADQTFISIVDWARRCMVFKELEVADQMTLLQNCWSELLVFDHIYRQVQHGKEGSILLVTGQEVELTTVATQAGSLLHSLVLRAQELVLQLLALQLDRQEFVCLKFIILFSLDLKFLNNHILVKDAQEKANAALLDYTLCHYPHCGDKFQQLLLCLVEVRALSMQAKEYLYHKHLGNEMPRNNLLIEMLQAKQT
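Assay system: CHO-K1 cells co-transfected with Gal4 DBD–human SF-1 LBD, 5xGal4 luciferase reporter / Input: 4,000 cells per well / Incubation: 20 h compound exposure at 37 °C after 1 h cell settling / Detection: SteadyLite luciferase luminescence / Control set: DMSO negative control and −SF1 background wells / Replication: one test per compound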
D1 allo mod: allosteric modulators of human D1 dopamine receptor; P21728; HEK293 D1, CRE-luciferase, dopamine EC30 potentiation; actives deviate in either direction; B-score at 10 µM; 58,000 tested, 5.9% active;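 active means luminescence count or its row- and column-corrected plate score outside the 99.7% band of the plate's sample wells, on either side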
M1 antag conf: M1 muscarinic receptor (rat) antagonism, confirmed; shares compounds with M1 antag; 1,700 tested, 43% active; calcium response (max-min fluorescence) at 10 µM; CHO-M1 cells, Fluo-4 calcium, ACh EC80 antagonism; hits give low values;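 active means calcium response below the same-plate mean of wells given acetylcholine alone at its 80%-effect dose, minus 3 SD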;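 further: raw fluorescence intensity difference in arbitrary instrument units and not normalized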
mGluR4 antag: acts on human mGluR4 in M1 antagonist selectivity test. shares compounds with M1 antag. CHO-mGluR4 calcium flux, Fluo-4 fluorescence, glutamate EC80; hits give low values. fluorescence response (max-min) at 10 µM. 1,700 tested, 0.9% active. AID 678;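 active means fluorescence response below the plate's average for near-maximal glutamate wells, less 3 SD of those wells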;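 further: raw unnormalized fluorescence span taken in the window right after glutamate addition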
* = called active by the depositor.

Screening CCOc1ccc(C(=O)Nc2ccc(N3CCCC3)cc2)cc1 returned RORA act 15, M1 ag -0.19, M1 antag -0.31, SF-1 act 20 and D1 allo mod -0.06.
Screening Cn1ccnc1SCC(=O)c1cc2ccccc2o1 returned RORA act 26, M1 ag 0.35, M1 antag -3.2*, SF-1 act 40, D1 allo mod -0.56, M1 antag conf 648 and mGluR4 antag 250.
For CN(C)CCCOC(=O)C1c2ccccc2Oc2ccccc21 the results were RORA act 2, M1 ag -1.1, M1 antag -12*, SF-1 act 7, M1 antag conf 22* and mGluR4 antag 243.
CCOC(=O)C1=C(c2ccccc2)N2CCN=C2S1 was read as mHtt clearance -27, RORA act 2, M1 ag -0.0095, M1 antag -0.33, SF-1 act -3 and D1 allo mod 3.1.
Screening CCc1ccc(CNc2ccc3c(c2)ncn3C)cc1 returned RORA act 61*, M1 ag -0.29, M1 antag -2.7*, SF-1 act 70*, D1 allo mod -1.1, M1 antag conf 627 and mGluR4 antag 248.
For CCOC(=O)Cn1c(=N)n(Cc2ccccc2)c2ccccc21 the results were RORA act -3, M1 ag 0.41, M1 antag -0.35, SF-1 act 1 and D1 allo mod -1.1.
CN(CCNC(=O)c1cc2c(=O)n(C)c3ccccc3c2n1C)Cc1ccccc1 was read as RORA act 14, M1 ag 0.56, M1 antag -3.8*, SF-1 act 17, D1 allo mod 0.32, M1 antag conf 512 and mGluR4 antag 208.
COc1cccc(NC(=O)CCN2C(=O)c3ccccc3S2(=O)=O)c1 was read as mHtt clearance 1.
CCN(CC)CCCNC(=O)c1cc2c(-c3ccc(Cl)cc3)nn(C)c2s1 was read as mHtt clearance -3, RORA act 24, M1 ag 0.033, M1 antag -6.6*, SF-1 act 30, D1 allo mod -1.8, M1 antag conf 419 and mGluR4 antag 220.
`c1ccc(-c2nnc(N3CCN(c4ccccn4)CC3)c3ccccc23)cc1` gave RORA act 6, M1 ag 1.4, M1 antag -4.8*, SF-1 act -11, D1 allo mod -2.6, M1 antag conf 358* and mGluR4 antag 171*.
For Cc1cccn2c(=O)c3cc(C(N)=S)c(=N)n(CCCOC(C)C)c3nc12 the results were mHtt clearance -45, RORA act -23, M1 ag 2, M1 antag -3.3*, SF-1 act -10, M1 antag conf 560 and mGluR4 antag 211.
`COc1cccc(OCCCCN2CCCCC2)c1` gave mHtt clearance -97, RORA act 6, M1 ag 0.11, M1 antag -1.2*, SF-1 act 10, D1 allo mod -0.24, M1 antag conf 280* and mGluR4 antag 203.
`COc1cc(NC(=O)c2cnn3c(C)cc(C)nc23)c(OC)cc1Cl` gave mHtt clearance 3, RORA act 10, M1 ag -2.2, M1 antag -0.51, SF-1 act -4 and D1 allo mod 0.94.
O=c1[nH]c(CSc2nnc(-c3cccnc3)n2C2CCCCC2)nc2ccccc12 was read as mHtt clearance -14.
`Oc1c(CN2CCCCC2)cc(COCc2ccccc2)c2cccnc12` gave RORA act -53, M1 ag -0.46, M1 antag -5.4*, SF-1 act -89, D1 allo mod -0.18, M1 antag conf 410* and mGluR4 antag 272.

Bioassay records: PubChem, several laboratories
